Screens (PubChem BioAssay)
MrgX1 allo act = human MrgX1 positive allosteric modulation, primary screen. B-score at 10 µM. 310,000 tested, 0.63% active. MrgX1-HEK293, Fluo-4 calcium flux, FDSS; stronger effect = higher value;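 active = plate-corrected calcium response at least 3 library SD above typical, normal starting fluorescence, not activating the receptor alone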;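 note: compound read alongside a low EC10 to EC30 dose of BAM8-22 agonist; peak minus trough fluorescence over baseline measured at the second addition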
Target sequence (Q96LB2 whole entry, looked up): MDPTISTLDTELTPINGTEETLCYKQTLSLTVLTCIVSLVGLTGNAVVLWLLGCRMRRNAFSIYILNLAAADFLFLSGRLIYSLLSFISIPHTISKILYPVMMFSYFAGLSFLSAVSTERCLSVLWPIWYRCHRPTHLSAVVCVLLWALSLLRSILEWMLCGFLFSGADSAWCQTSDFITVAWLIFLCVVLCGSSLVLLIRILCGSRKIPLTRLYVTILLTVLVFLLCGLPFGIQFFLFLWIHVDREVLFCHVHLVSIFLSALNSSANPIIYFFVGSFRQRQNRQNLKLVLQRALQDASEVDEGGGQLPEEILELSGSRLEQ
RGS4 inh = human RGS4 inhibition. P49798. HEK293 M3R/RGS4 inducible, Fluo-4 calcium flux; stronger effect = higher value; triggered by carbachol at its EC20. B-score at 10 µM. 310,000 tested, 0.45% active. AID 463165;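 active = B-score, a plate-corrected calcium signal, over three deviations above library mean, with baseline fluorescence within five deviations of library mean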;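 note: RGS4 expression induced by doxycycline in cells with stable M3 receptor; B-score is computed from the integrated fluorescence ratio over baseline after carbachol; higher B-score means a larger calcium signal and so more RGS4 inhibition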
MrgX1 antagonist = blocks BAM8-22 activation of human MrgX1 receptor; MRGX1-HEK293 calcium flux, Fluo-4, BAM8-22 antagonism; stronger effect = lower value; Q96LB2; 310,000 tested, 1.3% active; B-score at 10 µM;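 active = calcium-response B-score plate-corrected more than 3 library SD below zero, starting fluorescence within 5 deviations, no agonist response on first addition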;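 note: peak minus trough fluorescence over baseline after final BAM8-22 challenge near maximal dose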
RGS4 act = RGS4 potentiation or activation. HEK293 M3R/inducible RGS4, carbachol calcium flux Fluo4; stronger effect = lower value. B-score at 10 µM. 310,000 tested, 0.92% active;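 active = B-score of the integrated calcium signal more than 4 SD below the library mean, with starting fluorescence not abnormally high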;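 note: negative B-score means reduced calcium response which marks RGS4 activation or potentiation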
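Reagent: ECmax carbachol challenge; Test system: M3R-expressing HEK293 line, RGS4 induced by doxycycline; Schedule: overnight RGS4 induction, 30 min dye load 37 °C, 20 min compound RT; Detection: calcium dye Fluo4 fluorescence; Read-out: Agonist-evoked peak-minus-minimum fluorescence over baseline, integrated ratio, B score.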
Kir21 block = Kir2.1 (mouse) channel inhibition; P35561; HEK293-Kir2.1, FluxOR thallium flux fluorescence; stronger effect = lower value; B-score at 10 µM; 310,000 tested, 0.85% active;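 active = fluorescence ratio B-score at or below minus 3 SD of library scores, with starting-brightness B-score within 2 SD, cut at about -4.2 in these data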;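 note: channel flux triggered by added potassium and thallium sulfate stimulus; B-score of peak minus minimum fluorescence over baseline after thallium stimulus; more negative B-score means stronger Kir2.1 block with less thallium influx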
Target sequence (P35561 whole entry, looked up): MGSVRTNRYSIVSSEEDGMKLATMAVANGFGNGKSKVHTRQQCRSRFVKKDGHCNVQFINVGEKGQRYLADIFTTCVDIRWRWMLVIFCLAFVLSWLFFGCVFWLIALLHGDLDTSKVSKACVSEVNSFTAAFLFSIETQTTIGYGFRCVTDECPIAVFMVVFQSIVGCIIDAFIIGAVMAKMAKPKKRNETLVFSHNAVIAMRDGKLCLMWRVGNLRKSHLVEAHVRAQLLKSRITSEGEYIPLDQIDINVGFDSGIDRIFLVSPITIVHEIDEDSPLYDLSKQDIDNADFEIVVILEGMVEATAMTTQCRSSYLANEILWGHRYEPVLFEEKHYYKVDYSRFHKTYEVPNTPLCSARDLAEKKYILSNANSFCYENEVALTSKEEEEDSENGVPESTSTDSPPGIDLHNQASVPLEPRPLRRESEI
MrgX1 agonist = agonists of human MrgX1 receptor; B-score at 10 µM; Q96LB2; MrgX1-HEK293 cells, Fluo-4 calcium fluorescence, agonist mode; stronger effect = higher value; 310,000 tested, 0.44% active;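 active = calcium response B-score plate-corrected fluorescence ratio at least 3 library SD, with starting fluorescence B-score inside 5 SD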
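Material – MrgX1-expressing HEK293 cells · Input – 15,000 cells seeded per well · Dosing – compound as first of three additions · Times – overnight seeding, then 1 h dark dye loading · Measured by – kinetic Fluo-4 NW fluorescence of intracellular calcium · Read-out – B-scored fluorescence response ratio · Benchmarks – positive and negative control wells on each plate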
MrgX1 antag conf = reconfirmed antagonist of human MrgX1 receptor signaling | shares compounds with MrgX1 antagonist | MrgX1-HEK293, BAM8-22 calcium flux, Fluo-4; stronger effect = lower value | remaining BAM8-22 calcium response % of control (stronger effect = lower value), % at 10 µM | 2,300 tested, 19% active;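 active = remaining agonist calcium response no higher than 100% minus 3 SD of agonist-only control wells, with starting fluorescence near control levels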;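 note: agonist BAM8-22 given at a near maximal EC90 to ECmax level; peak minus minimum fluorescence divided by baseline after agonist addition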
HEK293 Ca flux = counter-screen for MrgX1 antagonists: effect in parental HEK293 cells | shares compounds with MrgX1 antagonist | Fluo-4 calcium fluorescence, FDSS | fluorescence ratio F(max-min)/F0 at 10 µM | 4,000 tested, 2% active;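 active = duplicate-averaged calcium fluorescence ratio at least three times the standard deviation of buffer wells, a nonspecific response in parental cells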
HEK293 Ca counter = counter-screen for MrgX1 allosteric activators: effect in parental HEK293 cells. shares compounds with MrgX1 antagonist. parental HEK293 calcium flux, Fluo-4 fluorescence ratio; stronger effect = higher value. fluorescence ratio F(max-min)/F0 at 10 µM. 4,000 tested, 0.4% active. AID 624114;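 active = calcium fluorescence ratio, averaged over duplicates, at least 3 SD of the buffer-well ratio, meaning a nonspecific response in receptor-free cells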;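 note: untransfected parental HEK293 lacking MrgX1 used as counterscreen for MrgX1 allosteric activators; fluorescence change taken during the second addition on a kinetic imager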
HEK293 Ca cntr2 = activity in parental HEK293 cells lacking MrgX1 receptor; shares compounds with MrgX1 antagonist; Fluo-4 calcium fluorescence (FDSS); stronger effect = higher value; fluorescence ratio F(max-min)/F0 at 10 µM; 4,000 tested, 8.7% active; AID 624115;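 active = calcium fluorescence ratio at least three times the spread of buffer wells, meaning a non-specific response in parental cells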
Large screens that a line does not name were inactive (follow-up assays come after a bar, where shown). This is a sample that favours compounds with a hit; in the whole collection about 4.1% have one here.

NC(N)=N/N=C/c1ccc(OCc2ccccc2)c(OCc2ccccc2)c1	none
COc1cc(/C=N/NC(=O)c2ccccn2)ccc1OC(=O)c1ccc(Br)cc1	none
NC(=O)CSc1nnc(Cc2ccc3c(c2)OCO3)n1C1CCCCC1	MrgX1 antagonist -4.6 | MrgX1 antag conf inactive | HEK293 Ca flux inactive | HEK293 Ca counter inactive | HEK293 Ca cntr2 55
CCC(=O)NN1CCN(c2ccncc2S(=O)(=O)N2CCCCC2)CC1	none
CC(=O)COc1ccc2c3c(c(=O)oc2c1C)CCCCC3	none
CCOC(=O)Cc1csc(NC(=O)COc2ccccc2)n1	none
CCCCn1cnc2c(c(-c3ccccc3)c(-c3ccccc3)n2Cc2ccco2)c1=N	MrgX1 antagonist -14 | MrgX1 antag conf inactive | HEK293 Ca flux inactive | HEK293 Ca counter inactive | HEK293 Ca cntr2 inactive
CC1Cc2cc(-c3csc(NC(=O)Cc4cccs4)n3)ccc2N1S(C)(=O)=O (centres undefined)	MrgX1 antagonist -4.8 | MrgX1 antag conf 50% | HEK293 Ca flux inactive | HEK293 Ca counter inactive | HEK293 Ca cntr2 inactive
Cc1cccc(NC(=O)c2ccc(C(=O)c3ccccc3)cc2)n1	MrgX1 antagonist -4.9 | MrgX1 antag conf 77% | HEK293 Ca flux inactive | HEK293 Ca counter inactive | HEK293 Ca cntr2 inactive
Cc1ccc(C(=O)NC(=S)Nc2ccccc2N2CCCC2)cc1[N+](=O)[O-]	MrgX1 antagonist -23 | MrgX1 antag conf inactive | HEK293 Ca flux inactive | HEK293 Ca counter inactive | HEK293 Ca cntr2 inactive
Cc1cccc(N=Cc2[nH]c3ccc(Br)c(Cl)c3c2O)c1	MrgX1 antagonist -5.9 (no result: RGS4 inh, RGS4 act, Kir21 block) | MrgX1 antag conf inactive | HEK293 Ca flux 0.18 | HEK293 Ca counter inactive | HEK293 Ca cntr2 inactive
CCN1C(=O)[C@H]2[C@@H](c3ccc(C)cc3)N3C(=O)N(c4cccc(Cl)c4)C(=O)[C@@]3(Cc3ccccc3)[C@H]2C1=O	MrgX1 antagonist -5.2 | MrgX1 antag conf inactive | HEK293 Ca flux inactive | HEK293 Ca counter inactive | HEK293 Ca cntr2 inactive
Cc1cc(C)n(-c2nc3ccccc3[nH]c2=O)n1	none
O=C(CCS(=O)(=O)c1ccccc1)Nc1cccc(-c2nc3ccccc3s2)c1	MrgX1 antagonist -6.2 | MrgX1 antag conf 84% | HEK293 Ca flux inactive | HEK293 Ca counter inactive | HEK293 Ca cntr2 inactive
CCOC(=O)C1=C(O)/C(=C\c2sccc2C)N=C1C	MrgX1 antagonist -5.2 | MrgX1 antag conf inactive | HEK293 Ca flux inactive | HEK293 Ca counter inactive | HEK293 Ca cntr2 inactive
N#Cc1cccc(Nc2c3c(nc4ccccc24)CCC3)c1	none
COC(=O)c1ccc(COC(=O)CNC(=O)c2ccc(-c3ccccc3)cc2)cc1	none
CCCCSCCCNC(=O)c1cn(CC)c2ccc(S(=O)(=O)N3CCOCC3)cc2c1=O	none
COc1cccc(CNCc2ccc(OC)cc2OC)c1	none
Cc1ccc(SCCNS(C)(=O)=O)cc1	MrgX1 antagonist -5.1 | MrgX1 antag conf inactive | HEK293 Ca flux inactive | HEK293 Ca counter inactive | HEK293 Ca cntr2 inactive
OC(CNCc1ccco1)COc1ccccc1 (centres undefined)	none (no result: MrgX1 allo act, MrgX1 antagonist, MrgX1 agonist)
O=c1c2ccccc2c(C=NCCCN2CCOCC2)c(O)n1Cc1ccc2c(c1)OCO2	none
Cc1ccc(C)c(NC(=S)N2CCN(CCO)CC2)c1	MrgX1 antagonist -4.8 | MrgX1 antag conf inactive | HEK293 Ca flux inactive | HEK293 Ca counter inactive | HEK293 Ca cntr2 inactive
Cc1ccc(C)c(C(=O)CCC(=O)NNC(=O)Cn2nc(C)cc2C)c1	none
O=C(NNc1c2ccccc2nc2ccccc12)c1ccccc1O	none
CCOCCCNC(=O)C1CCN(C(=O)Nc2ccc(C)cc2)CC1	none
Cc1ccc(S(=O)(=O)N(C)C)cc1NC(=O)CSc1ccc2c(c1)OCCO2	none
CC(C)N1CC23C=CC(O2)C(C(=O)OCc2ccccc2)C3C1=O (centres undefined)	MrgX1 antagonist -5 | MrgX1 antag conf inactive | HEK293 Ca flux inactive | HEK293 Ca counter inactive | HEK293 Ca cntr2 inactive
Cc1ccc(CSc2nn3c(=O)c(C)nnc3s2)cc1	none
COc1ccc(C)cc1NC(=O)CCN1CC(C)OC(C)C1 (centres undefined)	MrgX1 antagonist -5.1 | MrgX1 antag conf inactive | HEK293 Ca flux inactive | HEK293 Ca counter inactive | HEK293 Ca cntr2 inactive
CCn1c2ccccc2c2cc(CN3CCN(S(=O)(=O)Cc4ccccc4)CC3)ccc21	MrgX1 antagonist -8.05 | MrgX1 antag conf 79.8% | HEK293 Ca flux inactive | HEK293 Ca counter inactive | HEK293 Ca cntr2 inactive
CCOC(=O)N1CCN(C(=O)c2ccccc2CCc2ccccc2)CC1	none
CCC(C)NC(=O)CN(c1cc(C)cc(C)c1)S(=O)(=O)c1c(C)[nH]c(=O)[nH]c1=O (centres undefined)	none
COCCN(C(=O)C1CC1)c1nnc(-c2cccc(C)c2)s1	MrgX1 antagonist -5.4 | MrgX1 antag conf inactive | HEK293 Ca flux inactive | HEK293 Ca counter inactive | HEK293 Ca cntr2 inactive
Cc1ccc(C(=O)Nc2nc3ccccc3n3nnnc23)cc1	MrgX1 antagonist -11 | MrgX1 antag conf 84% | HEK293 Ca flux inactive | HEK293 Ca counter inactive | HEK293 Ca cntr2 inactive
CCOC(=O)c1cc2occc2n1CCCN1C(=O)c2ccccc2C1=O	MrgX1 antagonist -6.1 | MrgX1 antag conf inactive | HEK293 Ca flux inactive | HEK293 Ca counter inactive | HEK293 Ca cntr2 inactive
CS(=O)(=O)N1CCC2(CC1)OCCN2S(=O)(=O)c1ccccc1	MrgX1 antagonist -6.9 | MrgX1 antag conf inactive | HEK293 Ca flux inactive | HEK293 Ca counter inactive | HEK293 Ca cntr2 inactive
CCC1CCCCN1C(=O)CCCOc1ccccc1 (centres undefined)	none
Cc1nc2ccccn2c1/C(O)=C1\C(=O)C(=O)N(CCN(C)C)C1c1ccco1 (centres undefined)	none
COCCn1nnnc1C(c1cccs1)N1CCN(c2cc(C)ccc2C)CC1 (centres undefined)	MrgX1 antagonist -10 | MrgX1 antag conf inactive | HEK293 Ca flux inactive | HEK293 Ca counter inactive | HEK293 Ca cntr2 inactive
CCN(CC)c1ccc2c(Cl)c(Br)c(=O)oc2c1	MrgX1 antagonist -14 | MrgX1 antag conf inactive | HEK293 Ca flux 0.037 | HEK293 Ca counter inactive | HEK293 Ca cntr2 inactive
